{"source": "paper PMC6235520", "about": "(Science Advances, 2018)", "key": {"[1]": {"target": "human KCNQ1 (Homo sapiens, UniProt P51787)", "sequence (P51787 whole entry)": "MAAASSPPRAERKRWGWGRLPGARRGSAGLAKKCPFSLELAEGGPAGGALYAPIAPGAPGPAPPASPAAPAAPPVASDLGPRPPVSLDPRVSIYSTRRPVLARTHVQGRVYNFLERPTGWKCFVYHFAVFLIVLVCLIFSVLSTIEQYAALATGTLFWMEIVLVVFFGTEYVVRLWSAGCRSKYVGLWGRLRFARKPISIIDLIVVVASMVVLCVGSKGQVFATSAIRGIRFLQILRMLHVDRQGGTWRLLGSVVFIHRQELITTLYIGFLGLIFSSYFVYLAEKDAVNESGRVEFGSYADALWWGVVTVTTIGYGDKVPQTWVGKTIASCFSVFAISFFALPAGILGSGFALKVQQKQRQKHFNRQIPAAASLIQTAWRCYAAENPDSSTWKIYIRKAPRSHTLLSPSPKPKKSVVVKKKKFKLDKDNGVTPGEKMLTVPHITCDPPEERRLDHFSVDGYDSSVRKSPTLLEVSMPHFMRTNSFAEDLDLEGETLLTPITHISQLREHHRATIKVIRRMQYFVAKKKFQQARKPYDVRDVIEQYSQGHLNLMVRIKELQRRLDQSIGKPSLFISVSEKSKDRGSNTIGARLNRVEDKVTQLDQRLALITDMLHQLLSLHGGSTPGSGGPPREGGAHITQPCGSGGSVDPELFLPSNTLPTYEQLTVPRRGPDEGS", "assay": "Two-electrode voltage clamp of KCNQ1 expressed in Xenopus laevis oocytes", "assay_type": "cell-based", "conditions": "for negative shift in the voltage dependence of KCNQ1 activation: 100 μM compound; for effect on KCNQ1 gating kinetics (activation and deactivation rates): MTX 30 µM, CPT1 100 µM"}, "[2]": {"system": "KCNQ1-R243A", "assay": "Two-electrode voltage clamp of KCNQ1-R243A mutant in Xenopus oocytes", "assay_type": "cell-based, human", "conditions": "MTX 10 μM; CPT1 100 µM", "summary_of_the_method": "(§1)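 Mutant channels were made by site-directed mutagenesis and expressed from human cRNA (α-subunit 10 ng per oocyte) in stage V–VI oocytes for 2–5 days at 16°C. Room-temperature TEVC used a pH 7.6 Hepes-buffered bath with 4 mM KCl. Compound was perfused for 3 min, then currents were recorded at −80 to +40 mV in 20-mV steps. Fold current augmentation was plotted against voltage.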"}, "[3]": {"system": "KCNQ1-R243A/KCNE1", "assay": "Two-electrode voltage clamp of KCNQ1-R243A/KCNE1 in Xenopus oocytes", "assay_type": "cell-based, human", "conditions": "MTX 10 μM; CPT1 100 µM", "summary_of_the_method": "as §1"}, "[4]": {"target": "KCNQ1-KCNE1 (Homo sapiens, UniProt P51787)", "sequence (P51787 whole entry)": "as above", "assay": "Two-electrode voltage clamp of KCNQ1-KCNE1 in Xenopus oocytes", "assay_type": "cell-based"}, "[5]": {"system": "KCNQ1-KCNE3", "assay": "Two-electrode voltage clamp of KCNQ1-KCNE3 in Xenopus oocytes", "assay_type": "cell-based, human", "conditions": "30 μM, across the voltage range studied", "summary_of_the_method": "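Human KCNQ1 and KCNE3 cRNAs were injected into defolliculated stage V–VI oocytes (α-subunit cRNA 10 ng total per oocyte) and held 2–5 days at 16°C in Barth's with penicillin/streptomycin. Room-temperature TEVC used bath 96 mM NaCl, 4 mM KCl, 1 mM MgCl2, 1 mM CaCl2, 10 mM Hepes pH 7.6. Test compound was perfused 3 min at 1 ml/min. Prepulses were −80 to +40 mV in 20-mV steps, with tails at −30 mV; n = 8.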"}, "[6]": {"system": "KCNQ1-KCNE4", "assay": "Two-electrode voltage clamp of KCNQ1-KCNE4 in Xenopus oocytes", "assay_type": "cell-based, human", "conditions": "30 μM", "summary_of_the_method": "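Oocytes (stage V–VI, defolliculated) were co-injected with human KCNQ1 and KCNE4 cRNAs (α-subunit 10 ng total) and kept 2–5 days at 16°C. TEVC was run at room temperature in 4 mM KCl/96 mM NaCl Hepes bath, pH 7.6, after 3-min gravity perfusion of 30 μM test compound. Raw tail currents at −30 mV followed prepulses from −80 to +40 mV; n = 5.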"}, "[7]": {"system": "KCNQ2-R213A/KCNQ3", "assay": "Two-electrode voltage clamp of KCNQ2-R213A/KCNQ3 in Xenopus oocytes", "assay_type": "cell-based, human", "conditions": "at a given voltage"}, "[8]": {"system": "KCNQ2/KCNQ3-R242A", "assay": "Two-electrode voltage clamp of KCNQ2/KCNQ3-R242A in Xenopus oocytes", "assay_type": "cell-based, human", "conditions": "compared with KCNQ2-R213A/KCNQ3 and wild type"}, "[9]": {"system": "KCNQ2-R213A/KCNQ3-R242A", "assay": "Two-electrode voltage clamp of KCNQ2-R213A/KCNQ3-R242A", "assay_type": "cell-based, human"}, "[10]": {"system": "KCNQ2/3 channels", "conditions": "cited from earlier work"}, "[11]": {"system": "BK", "conditions": "cited from earlier work"}, "[12]": {"system": "KCNQ1", "conditions": "cited from earlier work"}, "[13]": {"conditions": "rats fed Mallotus philippensis extract; cited from earlier work"}, "[14]": {"conditions": "cited from earlier work"}, "[15]": {"system": "hERG", "conditions": "cited from earlier work"}, "[16]": {"assay": "Pharmacokinetics in rats fed Mallotus philippensis extract", "conditions": "equates to 2 μg/ml"}}, "note": "Several values for one entry are separate records, joined by “and”; a condition that tells them apart may be missing. Identical values can stand only once. Like-named read-outs stand apart in the source and are kept apart here.", "data": [{"smiles": "CCC1=C(O)C(=O)CC1", "note": "[CPT1, 3-ethyl-2-hydroxy-2-cyclopenten-1-one]", "values": [{"measurement": "EC50", "setting": "[1]", "value": 0.1, "unit": "µM"}, {"measurement": "negative shift in the voltage dependence of KCNQ1 activation", "setting": "[1]", "value": "−5", "unit": "mV"}, {"measurement": "potency on KCNQ1 relative to MTX", "setting": "[1]; CPT1 versus MTX", "value": 100, "unit": "fold"}, {"measurement": "effect on KCNQ1 gating kinetics (activation and deactivation rates)", "setting": "[1]", "value": "statistically significant speeding of activation and slowing of deactivation"}, {"measurement": "KCNQ1 current fold increase", "setting": "[1]; at −60 mV, 100 μM", "value": 2.7, "unit": "fold"}, {"measurement": "sensitivity of KCNQ1-R243A to compound", "setting": "[2]", "value": "eliminated"}, {"measurement": "sensitivity of KCNQ1-R243A/KCNE1 complexes to compound", "setting": "[3]", "value": "eliminated"}]}, {"smiles": "CC(=O)c1c(O)c(C)c(O)c(Cc2c(O)c3c(c(C(=O)/C=C/c4ccccc4)c2O)OC(C)(C)C=C3)c1O", "note": "[MTX, mallotoxin]", "values": [{"measurement": "shift in KCNQ1 activation voltage dependence", "setting": "[1]; 30 μM MTX", "value": "−27", "unit": "mV"}, {"measurement": "effect on KCNQ1 current in presence of UCL2077", "setting": "[1]; 30 μM MTX, UCL2077 10 μM, hyperpolarized voltages", "value": "still augmented"}, {"measurement": "rescue of KCNQ1 from inhibition by UCL2077", "setting": "[1]; 30 μM MTX, UCL2077 10 μM, positive voltages", "value": "ineffective"}, {"measurement": "negative shift in the voltage dependence of KCNQ1 activation", "setting": "[1]", "value": "−27", "unit": "mV"}, {"measurement": "MTX effects on KCNQ1 in high extracellular K+", "setting": "[1]; 50 mM extracellular K+, 10 µM MTX", "value": "preserved"}, {"measurement": "EC50", "setting": "[1]; EC50 (dose response) for the ΔV0.5 activation of KCNQ1", "value": "9.4 ± 0.1", "unit": "µM"}, {"measurement": "EC50", "setting": "[1]; KCNQ1 activation EC50, at −40 mV", "value": "9.9 µM and 10 µM"}, {"measurement": "effect on KCNQ1 gating kinetics (activation and deactivation rates)", "setting": "[1]", "value": "speeded KCNQ1 activation and slowed its deactivation"}, {"measurement": "KCNQ1 current fold increase", "setting": "[1]; at −40 mV, 30 μM", "value": 5.4, "unit": "fold"}, {"measurement": "EC50", "setting": "[4]", "value": "27.9 ± 0.3", "unit": "µM"}, {"measurement": "shift of V0.5 of activation of KCNQ1-KCNE1", "setting": "[4]; 30 μM MTX", "value": "−45", "unit": "mV"}, {"measurement": "effect on KCNQ1-KCNE1 currents", "setting": "[4]; 30 μM, across the voltage range tested", "value": "strongly augmented"}, {"measurement": "effect on KCNQ1-KCNE3 channels", "setting": "[5]", "value": "moderately inhibited"}, {"measurement": "effect on KCNQ1-KCNE4 activity", "setting": "[6]", "value": "minor augmentation"}, {"measurement": "sensitivity of KCNQ1-R243A to compound", "setting": "[2]", "value": "completely insensitive"}, {"measurement": "sensitivity of KCNQ1-R243A/KCNE1 complexes to compound", "setting": "[3]", "value": "completely insensitive"}, {"measurement": "MTX-induced shift in the V0.5 of activation versus wild-type KCNQ2/3", "setting": "[7]", "value": "slightly greater"}, {"measurement": "efficacy of MTX on KCNQ2/KCNQ3-R242A channels", "setting": "[8]", "value": "even more efficacious"}, {"measurement": "sensitivity of RA-RA KCNQ2/3 channels to MTX", "setting": "[9]", "value": "insensitive"}, {"measurement": "effect on KCNQ2/3 channels", "setting": "[10]", "value": "activates"}, {"measurement": "effect on BK potassium channel", "setting": "[11]", "value": "activate"}, {"measurement": "effect on KCNQ1 potassium channel", "setting": "[12]", "value": "activate"}, {"measurement": "oral bioavailability", "setting": "[13]", "value": "> 20", "unit": "%"}, {"measurement": "plasma concentrations", "setting": "[13]", "value": "> 2000", "unit": "ng/mL"}, {"measurement": "toxicity", "setting": "[14]", "value": "toxic in large doses"}, {"measurement": "effect on hERG potassium channel", "setting": "[15]", "value": "activate"}, {"measurement": "plasma level converted to molar concentration", "setting": "[16]", "value": 4, "unit": "µM"}]}]}
